Test results taken from ChEMBL document CHEMBL1287651, “Synthesis and in vitro antibacterial activity of fluoroquinolone derivatives containing 3-(N'-alkoxycarbamimidoyl)-4-(alkoxyimino) pyrrolidines” (2010).
In brackets after ≈: the same amount, converted by molar mass.

Legend:
Assay type in all cases: functional
Escherichia coli [1] = assay: Antibacterial activity against Escherichia coli 08-21 after 18 to 24 hrs by twofold serial dilution method
In short: (§1)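 MIC determined by the standard twofold serial dilution method on agar media, screening against Gram-positive and Gram-negative strains. Levofloxacin and gemifloxacin were run alongside as reference drugs.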

Enterococcus faecalis [2] = assay: Antibacterial activity against Enterococcus faecalis 08-10 after 18 to 24 hrs by twofold serial dilution method; in short: as §1
Pseudomonas aeruginosa [3] = assay: Antibacterial activity against Pseudomonas aeruginosa 09-34 after 18 to 24 hrs by twofold serial dilution method; in short: as §1
Escherichia coli [4] = assay: Antibacterial activity against Escherichia coli 08-22 after 18 to 24 hrs by twofold serial dilution method; in short: as §1
Klebsiella pneumoniae [5] = assay: Antibacterial activity against Klebsiella pneumoniae 09-21 after 18 to 24 hrs by twofold serial dilution method; in short: as §1
Escherichia coli [6] = assay: Antibacterial activity against Escherichia coli ATCC 25922 after 18 to 24 hrs by twofold serial dilution method; in short: as §1
Staphylococcus aureus [7] = assay: Antibacterial activity against methicillin-sensitive Staphylococcus aureus 08-2 after 18 to 24 hrs by twofold serial dilution method
In short: (§2)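 Standard twofold serial agar dilution method on agar media for MIC determination. Screened against representative Gram-positive and Gram-negative strains. Levofloxacin and GMFX served as control drugs.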

[8] = tested on: Staphylococcus epidermidis; assay: Antibacterial activity against methicillin-sensitive Staphylococcus epidermidis 09-6 after 18 to 24 hrs by twofold serial dilution method; in short: as §2
[9] = tested on: Staphylococcus epidermidis; assay: Antibacterial activity against methicillin-resistant Staphylococcus epidermidis 09-2 after 18 to 24 hrs by twofold serial dilution method; in short: as §2
[10] = tested on: Staphylococcus epidermidis; assay: Antibacterial activity against methicillin-resistant Staphylococcus epidermidis 09-4 after 18 to 24 hrs by twofold serial dilution method; in short: as §2
Klebsiella pneumoniae [11] = assay: Antibacterial activity against Klebsiella pneumoniae 09-23 after 18 to 24 hrs by twofold serial dilution method; in short: as §1
Pseudomonas aeruginosa [12] = assay: Antibacterial activity against Pseudomonas aeruginosa ATCC 27853 after 18 to 24 hrs by twofold serial dilution method; in short: as §1
[13] = tested on: Staphylococcus epidermidis; assay: Antibacterial activity against methicillin-resistant Staphylococcus epidermidis 09-3 after 18 to 24 hrs by twofold serial dilution method; in short: as §2
Enterococcus faecium [14] = assay: Antibacterial activity against Enterococcus faecium 08-2 after 18 to 24 hrs by twofold serial dilution method; in short: as §1
Pseudomonas aeruginosa [15] = assay: Antibacterial activity against Pseudomonas aeruginosa 09-35 after 18 to 24 hrs by twofold serial dilution method; in short: as §1
Enterococcus faecium [16] = assay: Antibacterial activity against Enterococcus faecium 08-7 after 18 to 24 hrs by twofold serial dilution method; in short: as §1
Staphylococcus aureus [17] = assay: Antibacterial activity against methicillin-resistant Staphylococcus aureus 08-1 after 18 to 24 hrs by twofold serial dilution method; in short: as §2
Klebsiella pneumoniae [18] = assay: Antibacterial activity against Klebsiella pneumoniae 09-22 after 18 to 24 hrs by twofold serial dilution method; in short: as §1
[19] = tested on: Staphylococcus epidermidis; assay: Antibacterial activity against methicillin-sensitive Staphylococcus epidermidis 09-3 after 18 to 24 hrs by twofold serial dilution method; in short: as §2
Pseudomonas aeruginosa [20] = assay: Antibacterial activity against Pseudomonas aeruginosa 09-33 after 18 to 24 hrs by twofold serial dilution method; in short: as §1
Staphylococcus aureus [21] = assay: Antibacterial activity against Staphylococcus aureus ATCC […] after 18 to 24 hrs by twofold serial dilution method; in short: as §1
Streptococcus pneumoniae [22] = assay: Antibacterial activity against Streptococcus pneumoniae 08-2 after 18 to 24 hrs by twofold serial dilution method; in short: as §1
Pseudomonas aeruginosa [23] = assay: Antibacterial activity against Pseudomonas aeruginosa 09-32 after 18 to 24 hrs by twofold serial dilution method; in short: as §1
Streptococcus pneumoniae [24] = assay: Antibacterial activity against Streptococcus pneumoniae 08-4 after 18 to 24 hrs by twofold serial dilution method; in short: as §1
Enterococcus faecalis [25] = assay: Antibacterial activity against Enterococcus faecalis 08-12 after 18 to 24 hrs by twofold serial dilution method; in short: as §1

Row | SMILES | MIC (Escherichia coli [1]) | MIC (Enterococcus faecalis [2]) | MIC (Pseudomonas aeruginosa [3]) | MIC (Escherichia coli [4]) | MIC (Klebsiella pneumoniae [5]) | MIC (Escherichia coli [6]) | MIC (Staphylococcus aureus [7]) | MIC [8] | MIC [9] | MIC [10] | MIC (Klebsiella pneumoniae [11]) | MIC (Pseudomonas aeruginosa [12]) | MIC (Enterococcus faecium [14]) | MIC (Pseudomonas aeruginosa [15]) | MIC (Enterococcus faecium [16]) | MIC (Staphylococcus aureus [17]) | MIC (Klebsiella pneumoniae [18]) | MIC [19] | MIC (Pseudomonas aeruginosa [20]) | MIC (Staphylococcus aureus [21]) | other results
1 | CCO/N=C1\CN(c2nc3c(cc2F)c(=O)c(C(=O)O)cn3-c2ccc(F)cc2F)CC1/C(N)=N\OC (centres undefined) | > 128 µg/mL | > 128 µg/mL | > 128 µg/mL | > 128 µg/mL | 0.25 µg/mL (≈ 0.482 µM) | 128 µg/mL (≈ 247 µM) | 0.25 µg/mL (≈ 0.482 µM) | 0.25 µg/mL (≈ 0.482 µM) | 0.125 µg/mL (≈ 0.241 µM) | 0.25 µg/mL (≈ 0.482 µM) | 32 µg/mL (≈ 61.7 µM) | 32 µg/mL (≈ 61.7 µM) | > 128 µg/mL | > 128 µg/mL | > 128 µg/mL | 0.25 µg/mL (≈ 0.482 µM) | 32 µg/mL (≈ 61.7 µM) | 0.125 µg/mL (≈ 0.241 µM) | > 128 µg/mL | 0.25 µg/mL (≈ 0.482 µM) | MIC [13]: 0.25 µg/mL (≈ 0.482 µM); MIC (Streptococcus pneumoniae [22]): 32 µg/mL (≈ 61.7 µM); MIC (Pseudomonas aeruginosa [23]): > 128 µg/mL; MIC (Streptococcus pneumoniae [24]): 32 µg/mL (≈ 61.7 µM); MIC (Enterococcus faecalis [25]): > 128 µg/mL
2 | CCO/N=C(/N)C1CN(c2nc3c(cc2F)c(=O)c(C(=O)O)cn3-c2ccc(F)cc2F)C/C1=N\OC (centres undefined) | > 128 µg/mL | > 128 µg/mL | > 128 µg/mL | > 128 µg/mL | > 128 µg/mL | > 128 µg/mL | 0.25 µg/mL (≈ 0.482 µM) | 0.25 µg/mL (≈ 0.482 µM) | 2 µg/mL (≈ 3.86 µM) | 0.25 µg/mL (≈ 0.482 µM) | > 128 µg/mL | > 128 µg/mL | > 128 µg/mL | > 128 µg/mL | > 128 µg/mL | 0.25 µg/mL (≈ 0.482 µM) | 32 µg/mL (≈ 61.7 µM) | 0.125 µg/mL (≈ 0.241 µM) | > 128 µg/mL | 0.125 µg/mL (≈ 0.241 µM) | MIC [13]: 0.25 µg/mL (≈ 0.482 µM); MIC (Streptococcus pneumoniae [22]): > 128 µg/mL; MIC (Pseudomonas aeruginosa [23]): > 128 µg/mL; MIC (Streptococcus pneumoniae [24]): > 128 µg/mL; MIC (Enterococcus faecalis [25]): > 128 µg/mL
3 | CO/N=C1\CN(c2nc3c(cc2F)c(=O)c(C(=O)O)cn3C2CC2)CC1/C(N)=N\O (centres undefined) | > 128 µg/mL | > 128 µg/mL | 8 µg/mL (≈ 19.1 µM) | > 128 µg/mL | > 128 µg/mL | 128 µg/mL (≈ 306 µM) | 1 µg/mL (≈ 2.39 µM) | 128 µg/mL (≈ 306 µM) | 1 µg/mL (≈ 2.39 µM) | 2 µg/mL (≈ 4.78 µM) | > 128 µg/mL | 4 µg/mL (≈ 9.56 µM) | > 128 µg/mL | > 128 µg/mL | > 128 µg/mL | 128 µg/mL (≈ 306 µM) | 32 µg/mL (≈ 76.5 µM) | 128 µg/mL (≈ 306 µM) | 8 µg/mL (≈ 19.1 µM) | 1 µg/mL (≈ 2.39 µM) | MIC [13]: 1 µg/mL (≈ 2.39 µM); MIC (Streptococcus pneumoniae [22]): 2 µg/mL (≈ 4.78 µM); MIC (Pseudomonas aeruginosa [23]): 8 µg/mL (≈ 19.1 µM); MIC (Streptococcus pneumoniae [24]): 2 µg/mL (≈ 4.78 µM); MIC (Enterococcus faecalis [25]): 4 µg/mL (≈ 9.56 µM)
4 | CCO/N=C1\CN(c2c(F)cc3c(=O)c(C(=O)O)cn(CC)c3c2F)CC1/C(N)=N\OCC (centres undefined) | > 128 µg/mL | > 128 µg/mL | > 128 µg/mL | > 128 µg/mL | > 128 µg/mL | > 128 µg/mL | > 128 µg/mL | > 128 µg/mL | > 128 µg/mL | > 128 µg/mL | > 128 µg/mL | > 128 µg/mL | > 128 µg/mL | > 128 µg/mL | > 128 µg/mL | > 128 µg/mL | > 128 µg/mL | > 128 µg/mL | > 128 µg/mL | 8 µg/mL (≈ 17.2 µM) | MIC (Streptococcus pneumoniae [22]): > 128 µg/mL; MIC (Pseudomonas aeruginosa [23]): > 128 µg/mL; MIC (Streptococcus pneumoniae [24]): > 128 µg/mL; MIC (Enterococcus faecalis [25]): > 128 µg/mL
5 | CO/N=C1\CN(c2nc3c(cc2F)c(=O)c(C(=O)O)cn3C2CC2)CC1/C(N)=N\OC (centres undefined) | > 128 µg/mL | > 128 µg/mL | > 128 µg/mL | > 128 µg/mL | > 128 µg/mL | 128 µg/mL (≈ 296 µM) | 1 µg/mL (≈ 2.31 µM) | 0.25 µg/mL (≈ 0.578 µM) | 1 µg/mL (≈ 2.31 µM) | 0.25 µg/mL (≈ 0.578 µM) | > 128 µg/mL | 64 µg/mL (≈ 148 µM) | > 128 µg/mL | 64 µg/mL (≈ 148 µM) | > 128 µg/mL | 0.25 µg/mL (≈ 0.578 µM) | 1 µg/mL (≈ 2.31 µM) | 0.25 µg/mL (≈ 0.578 µM) | > 128 µg/mL | 0.25 µg/mL (≈ 0.578 µM) | MIC [13]: 0.25 µg/mL (≈ 0.578 µM); MIC (Streptococcus pneumoniae [22]): > 128 µg/mL; MIC (Pseudomonas aeruginosa [23]): 128 µg/mL (≈ 296 µM); MIC (Streptococcus pneumoniae [24]): 1 µg/mL (≈ 2.31 µM); MIC (Enterococcus faecalis [25]): > 128 µg/mL
